Assay results reported in ChEMBL document CHEMBL3351274, “Sensitization of tumor necrosis factor-related apoptosis-inducing ligand (TRAIL)-resistant primary prostate cancer cells by isoegomaketone from Perilla frutescens” (J Nat Prod, 2014).
Calls of active or inactive are those of the source. The rule behind the calls is not given here.

Tests used:
[1] = Induction of apoptosis in human RC-58T/h/SA#4 cells assessed as Bcl-2 activation at 20 uM after 24 hrs by immunoblotting analysis relative to untreated control; assay type: functional
In short: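 Cells grown in DMEM/10% FBS at 37 °C, 5% CO2, then treated 24 h with compound (20 μM) with or without TRAIL (100 ng/mL). Whole lysates were used for Bax and Bcl-2. Cytosolic and mitochondrial fractions were prepared with a mitochondria isolation kit for AIF and cytochrome c. Blotting used 10 μg protein/lane, 12% SDS-PAGE, nitrocellulose, overnight primary antibody at 4 °C and ECL detection.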

[2] = Induction of apoptosis in human RC-58T/h/SA#4 cells assessed as DR5 expression at 20 uM after 3 hrs by immunoblotting analysis relative to untreated control; assay type: functional
[3] = Induction of apoptosis in human RC-58T/h/SA#4 cells assessed as DR5 expression at 20 uM after 6 hrs by immunoblotting analysis relative to untreated control; assay type: functional
[4] = organism: Homo sapiens; assay: Sensitization of TRAIL-induced apoptosis in human RC-58T/h/SA#4 cells assessed as condensation of chromatin at 20 uM after 24 hrs by Hoechst 33258 staining-based fluorescence microscopy; assay type: functional, cell-based
In short: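 Cells seeded at 1 × 10^6/well and given 20 μM compound and/or 100 ng/mL TRAIL for 24 h. Cells fixed in 1% glutaraldehyde and stained with 5 μg/mL Hoechst 33258 for 10 min at room temperature. Nuclear fragmentation and chromatin condensation scored by fluorescence microscopy at ×400.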

[5] = organism: Homo sapiens; assay: Sensitization of TRAIL-induced apoptosis in human RC-58T/h/SA#4 cells at 20 uM after 24 hrs by annexin-V/propidium iodide staining-based flow cytometry relative to control; assay type: functional, cell-based
In short: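 RC-58T/h/SA#4 cells seeded at 1 × 10^5 cells/mL in 6-well plates and given 20 μM compound and/or 100 ng/mL TRAIL for 24 h. Cells washed in ice-cold PBS, labelled with annexin V Alexa Fluor 488 for 30 min at 4 °C in the dark, then with PI. Annexin V-positive fraction counted by flow cytometry; three independent experiments, means ± SD, Student's t-test.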

[6] = Sensitization of TRAIL-induced apoptosis in human RC-58T/h/SA#4 cells assessed as accumulation at Sub-G1 phase at 20 uM after 24 hrs by annexin-V/propidium iodide staining-based flow cytometry (reference value: 4.8%); assay type: functional
[7] = Sensitization of TRAIL-induced apoptosis in human RC-58T/h/SA#4 cells assessed as accumulation at Sub-G1 phase at 20 uM after 24 hrs by annexin-V/propidium iodide staining-based flow cytometry in presence of pan-caspase inhibitor z-VAD-fmk (reference value: 4.8%); assay type: functional
[8] = Sensitization of TRAIL-induced apoptosis in human RC-58T/h/SA#4 cells assessed as Bcl-2 activation at 20 uM after 24 hrs by immunoblotting analysis relative to untreated control; assay type: functional
In short: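 Cells seeded at 5 × 10^4 cells/mL and cultured 24 h, then given 20 μM compound and/or 100 ng/mL TRAIL for 24 h. Whole-cell lysate made in Tris/NaCl/EDTA/NaF/pyrophosphate/PMSF/aprotinin buffer, 30 min on ice, protein measured by BCA. 12% SDS-PAGE at 10 μg/lane, nitrocellulose blot, primary antibodies (caspase-3, -8, -9, Bax, Bcl-2, PARP) overnight at 4 °C, HRP secondary, ECL.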

In the case of `CC(C)/C=C/C(=O)c1ccoc1`, the Ratio [1] was 0.7, the Ratio [2] was 1.2 and the Ratio [3] was 1.3. For the same compound, the Activity [4] was “Active”, the Activity [5] was “Active” and the Activity [6] was 18%. The Activity [7] was 14.4% and the Ratio [8] was 0.5.
